Assay results taken from ChEMBL document CHEMBL4373711, “Development of 3,5-Dinitrophenyl-Containing 1,2,4-Triazoles and Their Trifluoromethyl Analogues as Highly Efficient Antitubercular Agents Inhibiting Decaprenylphosphoryl-β-d-ribofuranose 2'-Oxidase” (J Med Chem, 2019).
In brackets after ≈: the same amount, converted by molar mass. Activity calls are given as the source filed them. No cut-off for these calls is given here.

What was measured:
[1] = target: T1, Decaprenylphosphoryl-beta-D-ribose oxidase (Mycobacterium smegmatis (strain ATCC 700084 / mc(2)155)) (UniProt A0R607); experiment: Inhibition of DprE1 in Mycolicibacterium smegmatis MC2 155 lysate assessed as reduction in epimerization of P[14C]RPP to DP[14C]A at 70 uM measured after 1.5 hrs in presence of NADH by TLC-based autoradiography; format: subcellular
T1 sequence (whole entry): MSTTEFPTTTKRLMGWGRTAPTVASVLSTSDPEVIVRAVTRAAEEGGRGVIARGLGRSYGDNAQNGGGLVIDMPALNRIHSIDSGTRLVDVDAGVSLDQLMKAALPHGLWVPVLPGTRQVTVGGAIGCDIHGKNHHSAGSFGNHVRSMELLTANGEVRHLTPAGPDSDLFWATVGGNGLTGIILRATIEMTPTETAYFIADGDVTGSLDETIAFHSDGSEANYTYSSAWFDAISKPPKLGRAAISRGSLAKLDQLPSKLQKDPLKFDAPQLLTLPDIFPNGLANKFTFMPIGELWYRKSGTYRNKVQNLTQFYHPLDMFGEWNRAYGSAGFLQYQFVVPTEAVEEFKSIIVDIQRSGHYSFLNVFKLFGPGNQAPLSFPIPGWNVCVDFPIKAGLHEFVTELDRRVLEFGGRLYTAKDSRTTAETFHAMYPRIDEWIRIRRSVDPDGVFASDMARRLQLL
In short: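 Cell-free DPA synthesis used a membrane/cell-envelope fraction (430 µg), spun at 100 000 × g, from sonicated M. smegmatis mc2155. The fraction was incubated 1.5 h with 15,000 dpm P[14C]RPP and NADH. BTZ was used at 70 µM and test compounds at 700 µM final, both added from DMSO stocks. Lipids were extracted, 25% was resolved by TLC, and autoradiography ran 8 days at -80 °C.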

[2] = target: T2, Decaprenylphosphoryl-beta-D-ribose oxidase (Mycobacterium tuberculosis (strain ATCC 25618 / H37Rv)) (UniProt P9WJF1); experiment: Inhibition of DprE1 in Mycobacterium tuberculosis H37Rv assessed as accumulation of trehalose monomycolates at 10 times MIC measured after 24 hrs in presence of [14C]-acetate by TLC-based autoradiography
T2 sequence (whole entry): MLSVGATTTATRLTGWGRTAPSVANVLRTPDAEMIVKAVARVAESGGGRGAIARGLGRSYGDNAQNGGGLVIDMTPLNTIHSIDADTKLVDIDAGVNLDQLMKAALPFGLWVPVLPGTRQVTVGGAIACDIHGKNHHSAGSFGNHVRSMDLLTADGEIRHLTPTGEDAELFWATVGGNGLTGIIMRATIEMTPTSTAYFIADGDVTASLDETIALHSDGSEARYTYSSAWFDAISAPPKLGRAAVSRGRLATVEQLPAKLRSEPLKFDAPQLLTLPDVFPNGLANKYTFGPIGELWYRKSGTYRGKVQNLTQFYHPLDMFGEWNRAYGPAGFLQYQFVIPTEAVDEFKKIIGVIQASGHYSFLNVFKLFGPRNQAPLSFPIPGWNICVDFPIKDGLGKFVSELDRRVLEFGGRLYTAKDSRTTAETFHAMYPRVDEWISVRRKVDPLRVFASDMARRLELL
In short: (§1)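 M. tuberculosis H37Rv cultures were exposed to compound at final 10× or 100× MIC, or to DMSO, together with [14C]-acetate at 1 µCi/ml final. After 24 h, lipids were extracted in CHCl3/CH3OH (2:1) for 2 h at 65 °C and given two Folch washes. Extracts were run on TLC in CHCl3/CH3OH/H2O (20:4:0.5), then autoradiographed for 7 days at -80 °C.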

[3] = target: T2, Decaprenylphosphoryl-beta-D-ribose oxidase (Mycobacterium tuberculosis (strain ATCC 25618 / H37Rv)); experiment: Inhibition of DprE1 in Mycobacterium tuberculosis H37Rv assessed as accumulation of trehalose dimycolates at 10 times MIC measured after 24 hrs in presence of [14C]-acetate by TLC-based autoradiography; in short: as §1
[4] = test system: Mycobacterium tuberculosis; experiment: Antitubercular activity against Mycobacterium tuberculosis H37Rv; format: functional

Row | SMILES | inhibition [1] | inhibition [2] | inhibition [3] | MIC [4] [µM]
1 | C[C@H]1COC2(CCN(c3nc(=O)c4cc(C(F)(F)F)cc([N+](=O)[O-])c4s3)CC2)O1 | Active | Active | Active | 
2 | O=[N+]([O-])c1cn2c(n1)OC[C@@H](OCc1ccc(OC(F)(F)F)cc1)C2 [PRETOMANID] |  |  |  | 0.05 to 0.7 (≈ 0.018 to 0.251 µg/mL)
